Measurements published in ChEMBL document CHEMBL1240360, “TMC278, a next-generation nonnucleoside reverse transcriptase inhibitor (NNRTI), active against wild-type and NNRTI-resistant HIV-1” (Antimicrob Agents Chemother, 2010).

Tests used:
[1] = test system: Human immunodeficiency virus 1; test: Antiviral activity against Human immunodeficiency virus 1 subtype D isolate 92UG001 infected in human PBMC cells by cell based assay; conditions: Human immunodeficiency virus 1, subtype D isolate 92UG001, PBMC
[2] = test system: Human immunodeficiency virus 1; test: Antiviral activity against Human immunodeficiency virus 1 subtype D isolate 92UG024 infected in human PBMC cells by cell based assay; conditions: Human immunodeficiency virus 1, subtype D 92UG024, PBMC
[3] = test system: Human immunodeficiency virus 1; test: Antiviral activity against Human immunodeficiency virus 1 subtype D isolate 92UG035 infected in human PBMC cells by cell based assay; conditions: Human immunodeficiency virus 1, subtype D 92UG035, PBMC
[4] = test system: Human immunodeficiency virus 1; test: Antiviral activity against Human immunodeficiency virus 1 subtype E isolate 92TH006 infected in human PBMC cells by cell based assay; conditions: Human immunodeficiency virus 1, subtype E 92TH006, PBMC
[5] = test system: Human immunodeficiency virus 1; test: Antiviral activity against Human immunodeficiency virus 1 subtype E isolate 93TH073 infected in human PBMC cells by cell based assay; conditions: Human immunodeficiency virus 1, subtype E 93TH073, PBMC
[6] = test system: Human immunodeficiency virus 1; test: Antiviral activity against Human immunodeficiency virus 1 subtype E isolate CMU08 infected in human PBMC cells by cell based assay; conditions: Human immunodeficiency virus 1, subtype E isolate CMU08, PBMC
[7] = test system: Human immunodeficiency virus 1; test: Antiviral activity against Human immunodeficiency virus 1 subtype F isolate 93BR019 infected in human PBMC cells by cell based assay; conditions: Human immunodeficiency virus 1, subtype F isolate 93BR019, PBMC
[8] = test system: Human immunodeficiency virus 1; test: Antiviral activity against Human immunodeficiency virus 1 subtype F isolate 93BR020 infected in human PBMC cells by cell based assay; conditions: Human immunodeficiency virus 1, subtype F isolate 93BR020, PBMC
[9] = test system: Human immunodeficiency virus 1; test: Antiviral activity against Human immunodeficiency virus 1 subtype F isolate 93BR029 infected in human PBMC cells by cell based assay; conditions: Human immunodeficiency virus 1, subtype F isolate 93BR029, PBMC
[10] = test system: Human immunodeficiency virus 1; test: Antiviral activity against Human immunodeficiency virus 1 subtype G isolate G3 infected in human PBMC cells by cell based assay; conditions: Human immunodeficiency virus 1, subtype G isolate G3, PBMC
[11] = test system: Human immunodeficiency virus 1; test: Antiviral activity against Human immunodeficiency virus 1 subtype G isolate JV1083 infected in human PBMC cells by cell based assay; conditions: Human immunodeficiency virus 1, subtype G isolate JV1083, PBMC
[12] = test system: Human immunodeficiency virus 1; test: Antiviral activity against Human immunodeficiency virus 1 subtype G isolate RU132 infected in human PBMC cells by cell based assay; conditions: Human immunodeficiency virus 1, subtype G isolate RU132, PBMC
MT4 = test: Cytotoxicity against human MT4 cells by cell based assay
How it was run: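 Cytotoxicity in MT4 cells from cell-based assays gave a 50% cytotoxic concentration, reported as a median with first- to third-quartile values over the stated number of experiments.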

[13] = test system: Human immunodeficiency virus 2; test: Antiviral activity against Human immunodeficiency virus 2 ROD infected in human MT4 cells assessed as reduction in virus induced cytopathicity; assay type: functional, organism-based; conditions: Human immunodeficiency virus 2, ISOLATE ROD
How it was run: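 MT4 cells (1.5 × 10^5/ml) infected with HIV (MOI 0.01) were added to serial compound dilutions and incubated 5 days at 37°C in 5% CO2. Protection from virus-induced cell death was read by MTT tetrazolium colorimetry, giving an EC50 in micromolar.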

[14] = test system: Human immunodeficiency virus 1; test: Antiviral activity against Human immunodeficiency virus 1 subtype (H) infected in human MT4 cells assessed as reduction in virus induced cytopathicity; assay type: functional, organism-based
How it was run: (§1)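 Recombinant viruses were made by recombining patient-derived HIV-1 RT-PR sequences into an RT-PR-deleted HXB2 proviral clone transfected into MT4 cells. Subtype was assigned from PR/RT sequence by Smith-Waterman alignment to HXB2. MT4 cells (1.5 × 10^5/ml) were infected at MOI 0.01 with serially diluted compound for 5 days at 37°C. Viability was read by MTT and EC50 derived.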

[15] = test system: Human immunodeficiency virus 1; test: Antiviral activity against Human immunodeficiency virus 1 subtype G infected in human MT4 cells assessed as reduction in virus induced cytopathicity; assay type: functional, organism-based; how it was run: as §1
[16] = test system: Human immunodeficiency virus 1; test: Antiviral activity against Human immunodeficiency virus 1 subtype D infected in human MT4 cells assessed as reduction in virus induced cytopathicity; assay type: functional, organism-based; how it was run: as §1
[17] = test system: Human immunodeficiency virus 1; test: Antiviral activity against Human immunodeficiency virus 1 subtype F1 infected in human MT4 cells assessed as reduction in virus induced cytopathicity; assay type: functional, organism-based; conditions: Human immunodeficiency virus 1, subtype F1, MT4; how it was run: as §1
[18] = test system: Human immunodeficiency virus 1; test: Antiviral activity against Human immunodeficiency virus 1 subtype C infected in human MT4 cells assessed as reduction in virus induced cytopathicity; assay type: functional, organism-based; how it was run: as §1
[19] = test system: Human immunodeficiency virus 1; test: Antiviral activity against Human immunodeficiency virus 1 subtype BG infected in human MT4 cells assessed as reduction in virus induced cytopathicity; assay type: functional, organism-based; how it was run: as §1
[20] = test system: Human immunodeficiency virus 1; test: Antiviral activity against Human immunodeficiency virus 1 subtype AG infected in human MT4 cells assessed as reduction in virus induced cytopathicity; assay type: functional, organism-based; how it was run: as §1
[21] = test system: Human immunodeficiency virus 1; test: Antiviral activity against Human immunodeficiency virus 1 subtype AE infected in human MT4 cells assessed as reduction in virus induced cytopathicity; assay type: functional, organism-based; how it was run: as §1
[22] = test system: Human immunodeficiency virus 1; test: Antiviral activity against Human immunodeficiency virus 1 subtype A1 infected in human MT4 cells assessed as reduction in virus induced cytopathicity; assay type: functional, organism-based; conditions: Human immunodeficiency virus 1, subtype A1, MT4; how it was run: as §1
[23] = test system: Human immunodeficiency virus 1; test: Antiviral activity against Human immunodeficiency virus 1 3B infected in human MT4 cells assessed as reduction in virus induced cytopathicity; assay type: functional, organism-based
How it was run: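 MT4 cells (1.5 × 10^5/ml) infected with HIV-1 IIIB at MOI 0.01 and added to serially diluted compound. Cultures incubated 5 days at 37°C under 5% CO2. Cell viability, as protection from virus-induced killing, read by MTT tetrazolium colorimetry. EC50 reported as median with first to third quartiles over n experiments.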

[24] = test system: Human immunodeficiency virus 1; test: Antiviral activity against Human immunodeficiency virus 1 subtype O misolate BCF01 infected in human PBMC cells by cell based assay; conditions: Human immunodeficiency virus 1, subtype O isolate BCF01, PBMC
[25] = test system: Human immunodeficiency virus 1; test: Antiviral activity against Human immunodeficiency virus 1 subtype O isolate BCF02 infected in human PBMC cells by cell based assay; conditions: Human immunodeficiency virus 1, subtype O isolate BCF02, PBMC
[26] = test system: Human immunodeficiency virus 1; test: Antiviral activity against Human immunodeficiency virus 1 subtype O isolate BCF03 infected in human PBMC cells by cell based assay; conditions: Human immunodeficiency virus 1, subtype O isolate BCF03, PBMC
[27] = test system: Human immunodeficiency virus 1; test: Antiviral activity against Human immunodeficiency virus 1 group M subtype C assessed as days to viral replication breakthrough at 200 nM by cell based assay; assay type: functional
[28] = test system: Human immunodeficiency virus 1; test: Antiviral activity against Human immunodeficiency virus 1 group M subtype D assessed as days to viral replication breakthrough at 200 nM by cell based assay; assay type: functional
[29] = test system: Human immunodeficiency virus 1; test: Antiviral activity against Human immunodeficiency virus 1 group M subtype F1 assessed as days to viral replication breakthrough at 200 nM by cell based assay; assay type: functional
[30] = test system: Human immunodeficiency virus 1; test: Antiviral activity against Human immunodeficiency virus 1 group M subtype G assessed as days to viral replication breakthrough at 200 nM by cell based assay; assay type: functional
[31] = test system: Human immunodeficiency virus 1; test: Antiviral activity against Human immunodeficiency virus 1 group M subtype H assessed as days to viral replication breakthrough at 200 nM by cell based assay; assay type: functional
[32] = test system: Human immunodeficiency virus 1; test: Antiviral activity against Human immunodeficiency virus 1 group M subtype A1 assessed as days to viral replication breakthrough at 10 nM by cell based assay; assay type: functional

EC50 [1]: 0.26 nM | EC50 [2]: 0.38 nM | EC50 [3]: 0.07 nM | EC50 [4]: 0.08 nM | EC50 [5]: 0.07 nM | EC50 [6]: 1.01 nM | EC50 [7]: 0.95 nM | EC50 [8]: 0.16 nM | EC50 [9]: 0.19 nM | EC50 [10]: 0.25 nM | EC50 [11]: 0.26 nM | EC50 [12]: 0.51 nM | EC50 [13]: 5220 nM | EC50 [14]: 0.24 nM | EC50 [15]: 0.14 nM | EC50 [16]: 0.3 nM | EC50 [17]: 0.21 nM | EC50 [18]: 0.3 nM | EC50 [19]: 0.22 nM | EC50 [20]: 0.13 nM | EC50 [22]: 0.44 nM | EC50 [23]: 0.73 nM | EC50 [24]: 3.13 nM | EC50 [25]: 2.88 nM | EC50 [26]: 8.45 nM
Structure (SMILES): Cc1cc(/C=C/C#N)cc(C)c1Nc1ccnc(Nc2ccc(C#N)cc2)n1 [RILPIVIRINE]
Activity (MT4): 5.91 µM | EC50 [21]: 0.21 nM | Activity [27]: > 31 days | Activity [28]: > 31 days | Activity [29]: > 31 days | Activity [30]: > 31 days | Activity [31]: > 31 days | Activity [32]: 10 days
